From ChEMBL document CHEMBL4017535 (J Med Chem, 2017)

What was measured:
[1] = biological target: T1, Bromodomain-containing protein 4 (Homo sapiens, UniProt O60885); assay: Binding affinity to human N-terminal His6-tagged BRD4 BD1-BD2 (K57 to K550 residues) after 1 hr using alexa-647 conjugated probe by TR-FRET assay
MX1 = assay: Antiproliferative activity against human MX1 cells after 72 hrs by Cell Titer Glo assay; format: functional, cell-based; details: MX1, 72 h
Liver [2] = assay: Unbound intrinsic clearance in human liver microsomes at 10 uM preincubated for 5 mins followed by NADPH addition measured after 60 mins by HPLC-UV-MS analysis; format: ADME, microsome; details: 1 h
Liver [3] = assay: Unbound intrinsic clearance in mouse liver microsomes; format: ADME, microsome
Method in brief: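 Liver microsome stability is expressed as unbound intrinsic clearance, Cl_int,u, in L/hr/kg. Dextromethorphan served as the in-house low-clearance reference control and verapamil as the high-clearance reference control.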

Liver [4] = assay: Unbound intrinsic clearance in rat liver microsomes at 10 uM preincubated for 5 mins followed by NADPH addition measured after 60 mins by HPLC-UV-MS analysis; format: ADME, microsome; details: 1 h
[5] = Permeability in MDCK cells; format: ADME, cell-based, Canis lupus familiaris; details: dog, read-out: permeability
[6] = biological target: T1, Bromodomain-containing protein 4; assay: Inhibition of BRD4 in human H1299 cells assessed as decrease in HPV LCR-E2-EP400-mediated transcriptional repression after 24 hrs by Bright-Glo luciferase reporter gene assay; format: cell-based
Mus musculus [7] = assay: Plasma unbound clearance in mouse at 3 mg/kg, iv; format: ADME, organism-based; details: in vivo
Method in brief: (§1)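 Mouse PK: 3 mg/kg IV and 10 mg/kg PO. Clearance is expressed unbound, Cl_p,u in L/hr/kg. AUC is unbound, in µM*hr. FaFg is computed as F/(1-Clp/Qh), with mouse liver blood flow Qh 5.2 L/hr/kg. Unbound plasma fraction was measured separately.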

Rattus norvegicus [8] = assay: Plasma unbound clearance in rat at 1 mg/kg, iv; format: ADME, organism-based; details: in vivo
Method in brief: (§2)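 In rats, 1 mg/kg was given by both IV and PO routes. IV clearance is unbound (Cl_p,u, L/hr/kg). FaFg is taken as F/(1-Clp/Qh), using rat Qh 3.8 L/hr/kg. Unbound plasma fraction was determined in rat plasma.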

Mus musculus [9] = assay: Unbound AUC in mouse at 10 mg/kg, po; format: ADME, organism-based; details: in vivo; method in brief: as §1
Mus musculus [10] = assay: Oral absorption in mouse at 10 mg/kg; format: ADME, organism-based; details: in vivo
Method in brief: (§3)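 Oral absorption is expressed as FaFg, calculated as F/(1-Clp/Qh). Liver blood flow (Qh) was 5.2 L/hr/kg for mouse and 3.8 L/hr/kg for rat. Mouse dosing was 3 mg/kg IV and 10 mg/kg PO; rat dosing was 1 mg/kg IV and PO.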

Rattus norvegicus [11] = assay: Oral absorption in rat at 1 mg/kg; format: ADME, organism-based; details: in vivo; method in brief: as §3
[12] = Oral bioavailability in mouse at 10 mg/kg; format: ADME, organism-based; details: in vivo; method in brief: as §1
[13] = Oral bioavailability in rat at 1 mg/kg; format: ADME, organism-based; details: in vivo; method in brief: as §2
[14] = Fraction unbound in mouse plasma at 1 uM after 4 hrs by LC-MS/MS method; format: ADME, cell-free
[15] = Fraction unbound in rat plasma at 1 uM after 4 hrs by LC-MS/MS method; format: ADME, cell-free
Rattus norvegicus [16] = assay: Unbound AUC in rat at 1 mg/kg, po; details: in vivo

SMILES	Ki [1] [nM]	EC50 (MX1) [nM]	CL free (Liver [2]) [mL/min/kg]	CL free (Liver [3]) [mL/min/kg]	CL free (Liver [4]) [mL/min/kg]	Papp [5] [×10⁻⁶ cm/s]	EC50 [6] [nM]	clearance (Mus musculus [7]) [mL/min/kg]	clearance (Rattus norvegicus [8]) [mL/min/kg]	fAUC (Mus musculus [9]) [µM·h]	FaFg (Mus musculus [10])	FaFg (Rattus norvegicus [11])	bioavailability [12] [%]	bioavailability [13] [%]	fraction unbound at 4 h, 1 µM [14]	fraction unbound at 4 h, 1 µM [15]	fAUC (Rattus norvegicus [16]) [µM·h]
CCS(=O)(=O)Nc1ccc(OC2CCN(C)CC2)c(-c2cn(C)c(=O)c3[nH]ccc23)c1	430	210	< 28.3	< 85	80	0.55	880	–	–	–	–	–	–	–	–	–	–
Cn1cc(-c2ccccc2Oc2ccccc2)cc(N)c1=O	3000	> 5000	–	–	–	–	8500	–	–	–	–	–	–	–	–	–	–
Cn1cc(-c2cc(NS(=O)(=O)CC(F)(F)F)ccc2Oc2ccccc2)c2cc[nH]c2c1=O	4.4	31	46.7	650	1270	16	22	–	–	–	–	–	–	–	–	–	–
Cn1cc(-c2cc(NS(C)(=O)=O)ccc2OC2CCCCC2)c2cc[nH]c2c1=O	3.7	14	450	3670	1600	23	18	–	–	–	–	–	–	–	–	–	–
CN(C)S(=O)(=O)Nc1ccc(Oc2ccccc2)c(-c2cn(C)c(=O)c3[nH]ccc23)c1	2.9	65	233	2330	4000	19	43	–	–	–	–	–	–	–	–	–	–
Cn1cc(-c2cc(C(N)=O)ccc2Oc2ccccc2)c2cc[nH]c2c1=O	14	120	48.3	450	550	14	71	–	–	–	–	–	–	–	–	–	–
Cn1cc(-c2cc(NS(C)(=O)=O)ccc2Oc2ccc(F)cc2F)c2cc[nH]c2c1=O	4.5	29	155	283	< 65	17	21	167	417	1.3	0.7	0.52	65	40	0.033	0.036	0.19
Cn1cc(-c2cc(NS(C)(=O)=O)ccc2OCc2ccccc2)c2cc[nH]c2c1=O	68	110	122	900	567	24	120	–	–	–	–	–	–	–	–	–	–
Cn1cc(-c2cc(S(N)(=O)=O)ccc2Oc2ccccc2)c2cc[nH]c2c1=O	3.6	56	< 43.3	517	1320	22	39	–	–	–	–	–	–	–	–	–	–
Cc1sc2c(c1C)C(c1ccc(Cl)cc1)=N[C@@H](CC(=O)OC(C)(C)C)c1nnc(C)n1-2	–	254	–	–	–	–	–	–	–	–	–	–	–	–	–	–	–
Cn1cc(-c2ccccc2Oc2ccccc2)c2cc[nH]c2c1=O	48	550	1670	93300	40000	31	480	–	–	–	–	–	–	–	–	–	–
Cn1cc(-c2cc(NS(C)(=O)=O)ccc2Oc2ccccc2C(F)(F)F)c2cc[nH]c2c1=O	6.4	83	533	1350	250	7.8	76	–	–	–	–	–	–	–	–	–	–
Cn1cc(-c2cc(NS(C)(=O)=O)ccc2Oc2cccnc2)c2cc[nH]c2c1=O	6.3	34	86.7	533	350	3	67	–	–	–	–	–	–	–	–	–	–
Cn1cc(-c2cc(S(C)(=O)=O)ccc2Oc2ccccc2)c2cc[nH]c2c1=O	5.8	52	91.7	383	1080	24	50	–	–	–	–	–	–	–	–	–	–
CCS(=O)(=O)Nc1ccc(Oc2c(F)cc(F)cc2F)c(-c2cn(C)c(=O)c3[nH]ccc23)c1	12	7.9	102	900	233	21	19	–	–	–	–	–	–	–	–	–	–
CCS(=O)(=O)Nc1ccc(Oc2ccc(Cl)cc2)c(-c2cn(C)c(=O)c3[nH]ccc23)c1	3.4	22	< 96.7	900	200	21	17	–	–	–	–	–	–	–	–	–	–
Cc1cc(-c2ccccc2Oc2ccccc2)c[nH]c1=O	1700	2400	–	–	–	–	2300	–	–	–	–	–	–	–	–	–	–

SMILES	Ki [1] [nM]	EC50 (MX1) [nM]	CL free (Liver [2]) [mL/min/kg]	CL free (Liver [3]) [mL/min/kg]	CL free (Liver [4]) [mL/min/kg]	Papp [5] [×10⁻⁶ cm/s]	EC50 [6] [nM]	clearance (Mus musculus [7]) [mL/min/kg]	clearance (Rattus norvegicus [8]) [mL/min/kg]	fAUC (Mus musculus [9]) [µM·h]	FaFg (Mus musculus [10])	FaFg (Rattus norvegicus [11])	bioavailability [12] [%]	bioavailability [13] [%]	fraction unbound at 4 h, 1 µM [14]	fraction unbound at 4 h, 1 µM [15]	fAUC (Rattus norvegicus [16]) [µM·h]
CC(=O)Nc1ccc(Oc2ccccc2)c(-c2cn(C)c(=O)c3[nH]ccc23)c1	9.8	46	113	3500	767	28	26	–	–	–	–	–	–	–	–	–	–
Cn1cc(-c2cc(NS(C)(=O)=O)ccc2Oc2ccccc2)c2cc[nH]c2c1=O	2.4	16	83.3	300	2000	12	11	650	1230	0.34	0.77	0.32	55	10	0.039	0.034	0.016
Cn1cc(-c2cc(NS(C)(=O)=O)ccc2Oc2ccc(F)cc2Cl)c2cc[nH]c2c1=O	3.1	27	233	850	317	11	35	–	–	–	–	–	–	–	–	–	–
CCS(=O)(=O)Nc1ccc(Oc2cncnc2)c(-c2cn(C)c(=O)c3[nH]ccc23)c1	32	130	< 33.3	233	48.3	1	170	–	–	–	–	–	–	–	–	–	–
Cn1cc(-c2ccccc2Oc2ccccc2)ccc1=O	890	4800	–	–	–	–	4100	–	–	–	–	–	–	–	–	–	–
Cn1cc(-c2cc(NS(C)(=O)=O)ccc2OC2CCC(F)(F)CC2)c2cc[nH]c2c1=O	19	19	< 38.3	717	200	12	20	–	–	–	–	–	–	–	–	–	–
CCS(=O)(=O)Nc1ccc(Oc2ccc(C(F)(F)F)cc2)c(-c2cn(C)c(=O)c3[nH]ccc23)c1	9	30	128	2830	583	11	65	–	–	–	–	–	–	–	–	–	–
CCS(=O)(=O)Nc1ccc(Oc2ccc(C#N)cc2)c(-c2cn(C)c(=O)c3[nH]ccc23)c1	9.4	17	41.7	< 108	81.7	11	48	–	–	–	–	–	–	–	–	–	–
Cn1cc(-c2cc(NS(C)(=O)=O)ccc2OC2CCOCC2)c2cc[nH]c2c1=O	68	72	< 30	< 90	233	1.7	90	–	–	–	–	–	–	–	–	–	–
CCNC(=O)c1ccc(Oc2ccccc2)c(-c2cn(C)c(=O)c3[nH]ccc23)c1	32	130	68.3	717	4000	30	70	–	–	–	–	–	–	–	–	–	–
COCCc1ccc(OCC(O)CNC(C)C)cc1 (stereo unspecified) [METOPROLOL]	–	–	–	–	–	36	–	–	–	–	–	–	–	–	–	–	–
CCS(=O)(=O)Nc1ccc(Oc2ccccc2)c(-c2cn(C)c(=O)c3[nH]ccc23)c1	1.5	14	< 45	917	3330	22	8.1	–	–	–	–	–	–	–	–	–	–
CCS(=O)(=O)Nc1ccc(OCC(C)(C)C)c(-c2cn(C)c(=O)c3[nH]ccc23)c1	38	77	283	1030	433	43	79	–	–	–	–	–	–	–	–	–	–
COc1ccc2c(c1)[C@]13CCCC[C@@H]1[C@H](C2)N(C)CC3 [DEXTROMETHORPHAN]	–	–	123	–	–	–	–	–	–	–	–	–	–	–	–	–	–
Cn1cc(-c2cc(NS(C)(=O)=O)cnc2Oc2ccccc2)c2cc[nH]c2c1=O	4.1	46	63.3	< 93.3	600	6	88	–	–	–	–	–	–	–	–	–	–
CCS(=O)(=O)Nc1ccc(OC2CCC(N(C)C)CC2)c(-c2cn(C)c(=O)c3[nH]ccc23)c1 (stereo unspecified)	26	86	< 26.7	125	< 45	2.7	270	–	–	–	–	–	–	–	–	–	–
